The results in this text go back to ChEMBL document CHEMBL1144718, “Novel 3-aroylpyrazolo[5,1-c][1,2,4]benzotriazine 5-oxides 8-substituted, ligands at GABAA/benzodiazepine receptor complex: synthesis, pharmacological and molecular modeling studies” (Bioorg Med Chem, 2008).

Assay [1] can be described thus: Displacement of [3H]flumazenil from GABAA/BzR complex in bovine cerebral cortex membrane. In kind it is cell membranes, Bos taurus. A digest of the protocol: (§1)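 Bovine cerebral cortex membranes in 50 mM Tris-citrate pH 7.4 incubated with [3H]Ro15-1788 (1–2 nM) for 1 h at 4 °C to equilibrium; nonspecific binding with 10^-5 M diazepam; DMSO ≤1%. Ki from ≥6 concentrations (10^-9–10^-5 M) by curve fitting and Cheng–Prusoff; percent inhibition at 10 µM; five determinations, triplicate.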

For assay [2], the system named is Mus musculus. Put plainly: Effect on motor coordination in CD1 Albino mouse assessed as number of falls in 30 secs at 3 mg/kg, po after 30 mins by rotarod test. The class given is functional. A digest of the protocol:
(§2)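 Rota-rod at 16 rpm in male CD-1 mice after po dosing in 1% CMC; number of falls in 30 s counted at 15, 30, 45 and 60 min post-administration.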

Assay [3] deals with Mus musculus. The experiment in a line: Effect on motor coordination in CD1 Albino mouse assessed as number of falls in 30 secs at 10 mg/kg, po after 30 mins by rotarod test relative to control. In kind it is functional. A digest of the protocol:
as §2

Assay [4] relates to Mus musculus. The experiment in a line: Effect on motor coordination in CD1 Albino mouse assessed as number of falls in 30 secs at 30 mg/kg, po after 30 mins by rotarod test relative to control. The class given is functional. A digest of the protocol:
as §2

Assay [5] concerns Mus musculus. The experiment in a line: Anticonvulsant activity against pentylenetetrazole-induced seizure in CD1 Albino mouse assessed as shock latency at 3 mg/kg, po after 30 mins. The class given is functional. A digest of the protocol: (§3)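 Male CD-1 mice (22–24 g), compound suspended in 1% CMC (sonicated) given po in 10 ml/kg; 30 min later PTZ 90 mg/kg sc (in saline). Latency (s) to shock and to convulsions recorded; clonic generalized convulsions counted over 30 min.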

The subject of assay [6] is Mus musculus. Put plainly: Anticonvulsant activity against pentylenetetrazole-induced seizure in CD1 Albino mouse assessed as shock latency at 10 mg/kg, po after 30 mins. The class given is functional. A digest of the protocol:
as §3

In assay [7] the test system is Mus musculus. Put plainly: Anticonvulsant activity against pentylenetetrazole-induced seizure in CD1 Albino mouse assessed as shock latency at 30 mg/kg, po after 30 mins. In kind it is functional. A digest of the protocol:
as §3

The test system of assay [8] is Mus musculus. The experiment in a line: Sedative activity in CD1 albino mouse assessed as reduction of curiosity at 3 mg/kg, po after 30 mins by hole-board test. The class given is functional, organism-based. Set-up: dose 3 mg/kg. A digest of the protocol: (§4)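 Hole-board: male CD-1 mice given compound po (1% CMC) and placed individually on the board 30 min later, free to explore panel and holes for 5 min; spontaneous motility and exploration (panel and hole movements) scored.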

Assay [9] has as its system Mus musculus. The experiment in a line: Sedative activity in CD1 albino mouse assessed as reduction of curiosity at 30 mg/kg, po after 30 mins by hole-board test. In kind it is functional, organism-based. Set-up: dose 30 mg/kg. A digest of the protocol: as §4
For assay [10], the system named is Mus musculus. The experiment in a line: Anxiolytic effect in CD1 albino mouse at 10 mg/kg, po after 30 mins by light-dark box test. Set-up: dose 10 mg/kg. The class given is functional, organism-based. A digest of the protocol:
(§5)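 Male CD-1 mice (22–24 g); test agent po in 1% CMC, 30 min before a light/dark box session; time (s) spent in the illuminated compartment measured. Means ± SEM of 14–21 mice.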

For assay [11], the system named is Mus musculus. Put plainly: Anxiolytic effect in CD1 albino mouse at 30 mg/kg, po after 30 mins by light-dark box test. Set-up: dose 30 mg/kg. The class given is functional, organism-based. A digest of the protocol: as §5
Assay [12] deals with Mus musculus. The experiment in a line: Increase in learning and memory performance in CD1 albino mouse at 10 mg/kg, po after 24 hrs by passive avoidance test. Set-up: dose 10 mg/kg. In kind it is functional, organism-based. A digest of the protocol: (§6)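 Passive avoidance in male CD-1 mice treated po 30 min before training; retention tested 24 h later. Latency to enter the dark compartment measured, maximum 60 s (training) and 180 s (retention). Means ± SEM of 15–18 mice.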

In assay [13] the test system is Mus musculus. Put plainly: Increase in learning and memory performance in CD1 albino mouse at 30 mg/kg, po after 24 hrs by passive avoidance test. In kind it is functional, organism-based. Set-up: dose 30 mg/kg. A digest of the protocol: as §6
Assay [14] concerns Mus musculus. The experiment in a line: Effect on ethanol-induced sleeping time in CD1 Albino mouse assessed as increase in duration of loss of righting reflex at 3 mg/kg, po after 30 mins. The class given is functional, organism-based. Set-up: dose 3 mg/kg. A digest of the protocol: (§7)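 Male CD-1 mice dosed po (1% CMC suspension); ethanol 4 g/kg ip given 30 min after the compound. Sleep time taken as duration of loss of righting reflex, end-point 150 min.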

The test system of assay [15] is Mus musculus. Put plainly: Effect on ethanol-induced sleeping time in CD1 Albino mouse assessed as increase in duration of loss of righting reflex at 10 mg/kg, po after 30 mins. The class given is functional, organism-based. Set-up: dose 10 mg/kg. A digest of the protocol: as §7
The subject of assay [16] is Mus musculus. Put plainly: Effect on ethanol-induced sleeping time in CD1 Albino mouse assessed as increase in duration of loss of righting reflex at 30 mg/kg, po after 30 mins. In kind it is functional, organism-based. Set-up: dose 30 mg/kg. A digest of the protocol:
as §7

Assay [17] concerns Mus musculus. Put plainly: Anticonvulsant activity against pentylenetetrazole-induced seizure in CD1 Albino mouse assessed as convulsant latency at 3 mg/kg, po after 30 mins. The class given is functional. A digest of the protocol:
as §3

In assay [18] the test system is Mus musculus. Put plainly: Anticonvulsant activity against pentylenetetrazole-induced seizure in CD1 Albino mouse assessed as convulsant latency at 10 mg/kg, po after 30 mins. The class given is functional. A digest of the protocol:
as §3

In assay [19] the test system is Mus musculus. Put plainly: Anticonvulsant activity against pentylenetetrazole-induced seizure in CD1 Albino mouse assessed as convulsant latency at 30 mg/kg, po after 30 mins. The class given is functional. A digest of the protocol: as §3
The next assay is filed under the species Bos taurus. The experiment in a line: Displacement of [3H]flumazenil from GABAA/BzR complex in bovine cerebral cortex membrane at 10 uM. In kind it is cell membranes. A digest of the protocol: as §1
The subject of assay [20] is Mus musculus. The experiment in a line: Sedative activity in CD1 albino mouse assessed as reduction of spontaneous motility at 3 mg/kg, po after 30 mins by hole-board test. The class given is functional, organism-based. Set-up: dose 3 mg/kg. A digest of the protocol:
as §4

Assay [21] has as its system Mus musculus. Put plainly: Sedative activity in CD1 albino mouse assessed as reduction of spontaneous motility at 10 mg/kg, po after 30 mins by hole-board test. The class given is functional, organism-based. Set-up: dose 10 mg/kg. A digest of the protocol: as §4
The test system of assay [22] is Mus musculus. Put plainly: Sedative activity in CD1 albino mouse assessed as reduction of spontaneous motility at 30 mg/kg, po after 30 mins by hole-board test. In kind it is functional, organism-based. Set-up: dose 30 mg/kg. A digest of the protocol:
as §4

In assay [23] the test system is Mus musculus. The experiment in a line: Sedative activity in CD1 albino mouse assessed as reduction of explorative activity at 3 mg/kg, po after 30 mins by hole-board test. In kind it is functional, organism-based. Set-up: dose 3 mg/kg. A digest of the protocol: as §4
The subject of assay [24] is Mus musculus. Put plainly: Sedative activity in CD1 albino mouse assessed as reduction of explorative activity at 10 mg/kg, po after 30 mins by hole-board test. In kind it is functional, organism-based. Set-up: dose 10 mg/kg. A digest of the protocol: as §4
The test system of assay [25] is Mus musculus. Put plainly: Sedative activity in CD1 albino mouse assessed as reduction of explorative activity at 30 mg/kg, po after 30 mins by hole-board test. In kind it is functional, organism-based. Set-up: dose 30 mg/kg. A digest of the protocol: as §4
Assay [26] deals with Mus musculus. Put plainly: Anxiolytic effect in CD1 albino mouse at 3 mg/kg, po after 30 mins by light-dark box test. The class given is functional, organism-based. Set-up: dose 3 mg/kg. A digest of the protocol:
as §5

The species named for assay [27] is Mus musculus. The experiment in a line: Reversal of anxiolytic effect in CD1 albino mouse by light-dark box test in presence of flumazenil. The class given is functional, organism-based. A digest of the protocol:
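Light/dark box in male CD-1 mice: compound po (1% CMC) 30 min before test, with flumazenil given ip at […] in saline; time (s) in illuminated compartment recorded. Means ± SEM of 14–21 mice.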

The subject of assay [28] is Mus musculus. The experiment in a line: Increase in learning and memory performance in CD1 albino mouse at 3 mg/kg, po after 24 hrs by passive avoidance test. The class given is functional, organism-based. Set-up: dose 3 mg/kg. A digest of the protocol: as §6

SMILES strings stand for the structures. Active and inactive are the calls of the source. No cut-off for these calls is given here.

Compound `CCOc1ccc2c(c1)n1ncc(C(=O)c3cccn3C)c1n[n+]2[O-]` showed a Ki in assay [1] of 819 nM.
In turn, `O=C(c1cccs1)c1cnn2c1n[n+]([O-])c1ccc(Oc3ccccc3)cc12` yielded a Ki in assay [1] of 8.9 nM. The Activity in the assay on Mus musculus [2] was found to be 0.8 count; with Mus musculus [3] it was 1.6 count; in the assay with Mus musculus [4] it was 2 count; in the assay with Mus musculus [5] it was 224.5 s; with Mus musculus [6] it was 279.7 s; in the assay with Mus musculus [7], 614.1 s. Further, the Activity in the assay with Mus musculus [17] was found to be 460.3 s; in the assay on Mus musculus [18], 542.6 s; in the assay with Mus musculus [19] it was 766.6 s. Besides, the outcome with Mus musculus [8], in the assay on Mus musculus [9], with Mus musculus [10], with Mus musculus [11], in the assay on Mus musculus [12] and in the assay with Mus musculus [13] was Active. Moreover, the result in the assay on Mus musculus [14], with Mus musculus [15] and with Mus musculus [16] was Active.
For the compound `O=C(c1cccs1)c1cnn2c1nnc1ccc(Oc3ccccc3)cc12`, the inhibitory constant (Ki) in assay [1] is 14.7 nM.
For the compound `O=C(c1ccsc1)c1cnn2c1n[n+]([O-])c1ccc(Cl)cc12`, the Ki in assay [1] stood at 121 nM.
Same read-out and setting: as for `Cn1cccc1C(=O)c1cnn2c1n[n+]([O-])c1ccc(Oc3ccccc3)cc12`, the figure is 1300 nM.
Compound `CCOc1ccc2c(c1)n1ncc(C(=O)c3ccco3)c1n[n+]2[O-]` came in with a Ki in assay [1] of 28 nM. Also, the Activity came out at 0.6 count with Mus musculus [2]; 0.8 count with Mus musculus [3]; 0.6 count with Mus musculus [4]; 328.5 s with Mus musculus [17]; 488.2 s in the assay with Mus musculus [18]. The result with Mus musculus [8] and in the assay with Mus musculus [9] was Active.
The compound `CC(=O)c1cnn2c1n[n+]([O-])c1ccc(Cl)cc12` returned an inhibitory constant (Ki) in assay [1] of 551 nM.
Take `O=C(c1ccco1)c1cnn2c1n[n+]([O-])c1ccc(Cl)cc12`: the affinity in [1], expressed as Ki, was 72 nM.
The compound `O=Cc1cnn2c1n[n+]([O-])c1ccc(Cl)cc12` had an inhibition in the assay filed under Bos taurus of 64%.
Consider `COc1ccc(C(=O)c2cnn3c2n[n+]([O-])c2ccc(Cl)cc23)cc1`, for which, in [1], the affinity corresponds to a Ki of 1240 nM.
`CCOc1ccc2c(c1)n1ncc(C(C)=O)c1n[n+]2[O-]`: the inhibition constant Ki in assay [1] came to 902 nM.
The same measure, in the same setting: as for `O=C(c1cccs1)c1cnn2c1n[n+]([O-])c1ccc(OCc3ccccc3)cc12`, the figure is 2.7 nM.
With `O=C(c1ccc[nH]1)c1cnn2c1n[n+]([O-])c1ccc(Cl)cc12`, the inhibition constant Ki in assay [1] is 4 nM. Also, the Activity in the assay with Mus musculus [2] is 0.6 count; with Mus musculus [3], 1.2 count; in the assay on Mus musculus [4], 0.8 count; in the assay with Mus musculus [5], 297.5 s; in the assay on Mus musculus [6], 264.7 s; with Mus musculus [7], 329.6 s. Further, the Activity was found to be 498.8 s in the assay on Mus musculus [17], 647.8 s with Mus musculus [18] and 535.2 s in the assay with Mus musculus [19]. For the same compound, the result in the assay on Mus musculus [20], in the assay with Mus musculus [21], in the assay on Mus musculus [23], in the assay with Mus musculus [24], in the assay on Mus musculus [26] and in the assay listed under Mus musculus [27] was inactive. Further, the result in the assay with Mus musculus [22], in the assay with Mus musculus [25], in the assay on Mus musculus [10], with Mus musculus [28], with Mus musculus [12] and in the assay with Mus musculus [14] was Active. The outcome in the assay with Mus musculus [15] and with Mus musculus [16] was Active.
`O=C(c1cccnc1)c1cnn2c1n[n+]([O-])c1ccc(Cl)cc12`: affinity in [1] was put at a Ki of 2400 nM.
As for `Cn1ccc(C(=O)c2cnn3c2n[n+]([O-])c2ccc(Cl)cc23)c1`, the affinity in assay [1] corresponds to a Ki of 380 nM.
